Sampled rows, rich in hits. Any-hit rate of the full collection: about 2%.
Furin inh: blocks human furin protease activity. P09958. purified furin, fluorogenic substrate cleavage. inhibition, % at 20 µM or 30 µM. actives 0.061% (n = 220,000); in the data active = inhibition above about 25%
Target sequence (P09958 108-714 limits assumed): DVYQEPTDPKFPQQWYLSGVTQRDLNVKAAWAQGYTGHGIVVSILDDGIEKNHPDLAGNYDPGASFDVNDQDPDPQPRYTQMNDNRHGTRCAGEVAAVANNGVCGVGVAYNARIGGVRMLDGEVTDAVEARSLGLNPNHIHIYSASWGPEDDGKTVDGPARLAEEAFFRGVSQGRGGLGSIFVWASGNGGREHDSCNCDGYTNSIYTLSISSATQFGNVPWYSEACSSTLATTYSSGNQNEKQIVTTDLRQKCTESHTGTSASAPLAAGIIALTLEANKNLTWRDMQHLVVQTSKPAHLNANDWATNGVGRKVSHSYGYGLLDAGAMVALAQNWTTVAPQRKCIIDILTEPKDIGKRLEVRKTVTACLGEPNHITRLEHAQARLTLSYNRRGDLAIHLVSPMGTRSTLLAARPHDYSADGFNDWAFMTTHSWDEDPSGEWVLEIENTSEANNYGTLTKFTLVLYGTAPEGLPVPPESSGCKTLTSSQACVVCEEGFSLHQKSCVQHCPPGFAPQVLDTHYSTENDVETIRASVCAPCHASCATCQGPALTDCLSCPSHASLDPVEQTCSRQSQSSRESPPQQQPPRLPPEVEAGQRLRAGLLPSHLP
Autophagy HCS: modulators of autophagy | actives 0.98% (n = 190,000) | calls only at 10 µM (by protocol) | MEF GFP-LC3 puncta imaging; test concentration mostly 10 µM;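 active = percentage of spot-positive cells more than 3 SD above its plate mean, without a fluorescence outlier flag or 80% toxicity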;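 note: spot-positive cell cutoff set from DMSO-treated cells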
HSV replic up: HSV replication enhancement | maximum fold increase | actives 0.005% (n = 220,000) | HSV replication augmentation in cells, fold increase | AID 1956; in the data active = maximum fold increase above about 1.5; tested in PC3 cells
INS promoter inh: TRM-6 insulin promoter activity inhibition; TRM-6 cells, insulin promoter-eGFP reporter, imaging; reporter expression induced with tamoxifen; inhibition, % at 2 µM; actives 0.9% (n = 130,000); AID 1273;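 active = inhibition above the mean plus 3 SD, with well images judged a real hit on visual review, cut at about 60% in these data, passing the limit was not always enough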
Ins promoter up: MIN6 insulin promoter up-regulation; actives 0.3% (n = 190,000); AID 1625; z-score at 5 µM; MIN6 insulin promoter-GFP reporter, high-content imaging; stronger effect = higher value;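 active = z-score above 3 at 5 µM with at least 500 cells counted in the well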
Dynein cargo inh: dynein cargo transport inhibition; z-score, hits read low; actives 0.47% (n = 220,000); 3617.4 mouse cells, GR-EGFP nuclear translocation imaging; test concentration mostly 20 µM; stimulated with dexamethasone, 1 µM; stronger effect = lower value; AID 1381;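 active = plate z-score of nuclear minus cytoplasmic receptor signal below a set negative limit, without overly bright fluorescence or cell loss, cut at about -3.5 in these data, passing the limit was not always enough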;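 note: z-score of nuclear minus cytoplasmic ring GR-EGFP intensity difference per well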
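Schedule: 48 h induction, then 1 h compound, then 30 min agonist, 37 °C. Buffer or medium: tetracycline-free induction medium containing charcoal-stripped FBS. Reagent: 1.0 µM final dexamethasone stimulus. Evaluation: nuclear versus cytoplasmic GR-EGFP signal, averaged per well. Signal: high-content fluorescence imaging after fixation.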
Starred values were filed as active, the others as inactive; i = inactive; . = no result given; + = active, no number.

SMILES	Furin inh	Autophagy HCS	HSV replic up	INS promoter inh	Ins promoter up	Dynein cargo inh
COc1ccc(N=c2oc3c(OC)cccc3cc2C(=O)NCc2ccco2)c(OC)c1	-2	+	i	21	-3.3	1.5
COc1cccc(Nc2nc3ccc(OC)cc3s2)c1	-22	i	i	71*	0.16	0.33
CN(C(=O)c1ccc(=O)n(Cc2ccc(Cl)cc2)c1)c1ccccc1	-26	i	i	.	.	-0.87
CNC(=O)Nc1cccc(C(F)(F)F)c1	-13	i	i	81*	0.54	-0.46
Cc1[nH]n(C(N)=S)c(=O)c1N=Nc1ccc2ccccc2c1	-3	i	i	.	-2	-0.7
O=C(O)Cn1cc(/C=c2/sc3nc4ccccc4n3c2=O)c2ccccc21	1	i	i	36	0.35	1.7
COc1cc(CC(=O)OCC(=O)Nc2sccc2C(N)=O)cc(OC)c1OC	-17	i	i	91*	-0.64	-0.49
COc1ccc(Cl)cc1-c1nc(-c2ccncc2)no1	-24	i	i	81*	0.45	-0.1
Cc1ccc(-n2c(O)c(C=Nc3ccc4c(c3)OCO4)c3ccccc3c2=O)cc1C	-14	+	i	.	-2	-0.6
FC(F)(F)c1cccc(NC(=S)N(CCCN2CCCC2)Cc2cccn2Cc2ccc(Cl)cc2)c1	-10	+	i	-147	-2	0.21
COc1cccc2c3c(c(C)nc12)CCN3c1ccccc1	-1	+	i	0	.	1.3
CC1CCN(C(=O)CN2C(=O)c3cccc4cccc(c34)C2=O)CC1	-18	i	i	-9	0.03	-0.44
COc1ccc(-c2nc(C)c(C(C)=O)n2O)cc1OC	-15	+	i	67	0.3	0.18
CN(C)CCCN(C(=O)COc1ccccc1)c1nc2ccc(F)cc2s1	-20	i	i	.	0.87	-1.3
COc1ccc(S(=O)(=O)N2CCOC2CNC(=O)C(=O)NCc2ccco2)cc1OC (stereo not given)	-12	.	i	.	0.23	0.21
COc1ccccc1NC(=O)c1cc(S(=O)(=O)N2CCOCC2)ccc1Cl	29*	i	i	47	-0.1	1.3
Cc1cccc2sc(NNC(=O)c3ccc(S(=O)(=O)N4CCc5ccccc5C4)cc3)nc12	11	i	.	71*	-2.4	2.9
Cc1csc(SCC(=O)NC(=O)NCCC(C)C)n1	-26	i	i	.	-1.5	-0.087
CC1=NN(S(=O)(=O)c2ccc(Cl)cc2Cl)C(=O)c2ccccc2O1	-29	.	i	.	-0.89	-0.42
CCCNc1nc(Cl)nc(NC(C)(C)C)n1	-16	i	i	.	-0.13	0.03
Clc1ccc(CNc2nc(CN3CCOCC3)nc3scc(-c4ccccc4)c23)cc1	-22	i	i	7	0.26	-0.12
Cc1ccc2c(Cl)c(C)c(N3CCCCC3)nc2n1	-8	i	i	83*	-0.72	0.33
O=C(Cc1ccc(Br)cc1)N(Cc1ccccc1)c1ccccn1	5	i	i	.	-0.53	1.1
Cc1ccc2nc(N3CCN(Cc4nnnn4C4CCCC4)CC3)c(C#N)cc2c1	-25	i	i	100*	.	-0.18
COC(=O)C1=C(C)N(C)C(=S)NC1c1c(OC)ccc2ccccc12 (stereo not given)	-18	+	i	.	0.12	0.31
SMILES	Furin inh	Autophagy HCS	HSV replic up	INS promoter inh	Ins promoter up	Dynein cargo inh
O=c1/c(=C\c2cccn2-c2ccccc2)sc2nc3ccccc3n12	-5	+	i	7	1.4	-0.79
O=C(Nc1ccc2ccccc2c1)c1cnccn1	-15	i	i	-23	-0.29	0.85
O=C(Cc1csc(Nc2nc(=S)[nH]c3ccccc23)n1)NCc1cccc(Cl)c1	-15	i	.	39	.	0.71
O=[N+]([O-])c1cc(C(F)(F)F)ccc1N1CCCC(O)C1 (stereo not given)	-23	i	i	.	0.32	-0.54
Cc1ccccc1-n1ncc2c(SCC(=O)NCc3cccs3)ncnc21	-4	i	i	42	3.6*	0.89
C=CCNc1nnc(Sc2ncccc2[N+](=O)[O-])s1	-8	i	.	93*	-0.86	0.58
CC(=O)NC(c1ccc(Cl)cc1)c1c(O)ccc2ccc(O)cc12 (stereo not given)	-22	i	i	.	11*	0.22

Assay outcomes deposited in PubChem BioAssay by several laboratories.
